Results published in ChEMBL document CHEMBL4725355, “Design, Synthesis, and Preclinical Evaluation of 3-Methyl-6-(5-thiophenyl)-1,3-dihydro-imidazo[4,5-b]pyridin-2-ones as Selective GluN2B Negative Allosteric Modulators for the Treatment of Mood Disorders” (J Med Chem, 2020).
Converted amounts (≈) assume the structure as drawn.

Legend:
[1] = Stability of compound in phosphate buffer at pH 2 assessed as drug decomposition measured after 24 h; details: pH 2, 24 h
[2] = Negative allosteric modulation of human GluN1a/GluN2B receptor expressed in CHO cells assessed as inhibition of glutamate and glycine-induced calcium flux preincubated for 5 mins followed by glutamate and glycine addition and measured after 5 mins by calcium 5 dye based FLIPR assay; assay type: cell-based
In short: (§1)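 Tet-On CHO T-Rex cells expressing hGluN1a with GluN2A, 2B, 2C or 2D, plated at 20,000 cells/well and induced 24 h before the assay in the presence of ketamine. Cells loaded 1 h at room temperature with Calcium 5 dye, pH 7.4 HEPES buffer. Compound added 5 min, then glutamate (~EC80) plus 10 µM glycine for 5 min; FLIPR fluorescence normalized to control wells. Three independent runs in duplicate (two for some).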

[3] = biological target: Voltage-gated inwardly rectifying potassium channel KCNH2 (Homo sapiens, UniProt Q12809); assay: Inhibition of human ERG expressed in CHO cells measured after 5 mins by Qpatch method; assay type: cell-based
In short: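 CHO cells stably expressing hERG, whole-cell QPatch. Vehicle applied 5 min, then 0.3, 3.0, 10 and 30 µM in rising order, each concentration applied twice. Current measured after 5 min as the average of 3 voltage pulses; block taken relative to vehicle pretreatment, mean ± SEM.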

[4] = Metabolic stability in human liver microsomes assessed as extraction ratio at 1 uM after 5 to 60 mins in presence of NADPH by LC-MS/MS analysis; assay type: ADME, Microsome; details: time 5-60 min, read-out: ERH
In short: (§2)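 Human and rat liver microsomes, run in duplicate; stability reported as microsomal extraction ratio.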

[5] = Stability of compound in phosphate buffer at pH 7 assessed as drug decomposition measured after 24 h; details: pH 7, 24 h
[6] = Metabolic stability in rat liver microsomes assessed as extraction ratio at 1 uM after 5 to 60 mins in presence of NADPH by LC-MS/MS analysis; assay type: ADME, Microsome; details: time 5-60 min, read-out: ERH
In short: as §2

[7] = Efflux ratio of apparent permeability across basolateral to apical side over apical to basolateral side in MDCK-MDR1 cells at 5 uM measured after 60 mins by LC-MS/MS analysis; assay type: ADME, cell-based, Canis lupus familiaris; details: dog
In short: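 MDCK-MDR1 cells, passages 6-30, seeded at 3.4×10^5 cells/cm² and cultured 3 days. Test compound at 5 µM final (1% DMSO) in HBSS, pH 7.4, applied to the donor side. A→B and B→A runs at 37 °C for 60 min, in duplicate, quantified by LC/MS/MS. Efflux ratio taken as B-A/A-B; monolayer integrity checked by lucifer yellow.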

[8] = Displacement of 3-[3H] 1-(azetidin-1-yl)-2-[6-(4-fluoro-3-methyl-phenyl)pyrrolo[3,2-b]pyridin-1-yl]ethanone from GluN1a/GluN2B receptor in rat cortex membranes measured after 2 hrs by liquid scintillation counting method; assay type: cell membranes
In short: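 Rat adult cortex was homogenized in 50 mM Tris pH 7.4, and membranes were washed by centrifugation. Membranes were incubated with the [3H] pyrrolopyridine tracer and test compound for 2 h at room temperature with shaking. Non-specific binding was defined with 10 µM CP-101,606. Bound tracer was separated by filtration on PEI-soaked GF/B filters and counted by liquid scintillation. Ki was obtained from a competition fit using tracer Kd; three independent runs in duplicate.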

[9] = Solubility of compound in phosphate buffer at pH 2 measured after 3 days; assay type: physicochemical; details: time 3 day
In short: (§3)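 Solubility in aqueous buffer at pH 2 and pH 7, and in simulated gastric and intestinal fluids.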

[10] = Solubility of compound in phosphate buffer at pH 7 measured after 3 days; assay type: physicochemical; details: time 3 day
In short: as §3

[11] = Protein binding in human plasma at 1 uM after 6 hrs by equilibrium dialysis method; assay type: ADME, cell-free; details: read-out: PPB (converted)
[12] = Half life in Sprague-Dawley rat at 0.5 mg/kg, iv or 2.5 mg/kg, po using 20% HP-beta-CD formulation by LC-MS/MS analysis; assay type: ADME, organism-based; details: in vivo
In short: (§4)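 Rats dosed 0.5 mg/kg i.v. and 2.5 mg/kg p.o., n=3 ± SD. Default vehicle is 20% HP-β-CD; one PK set used 1:1 PEG400/water and another 30% SBE-β-CD.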

[13] = Clearance in Sprague-Dawley rat at 0.5 mg/kg, iv using 20% HP-beta-CD formulation by LC-MS/MS analysis; assay type: ADME, organism-based; details: in vivo
In short: (§5)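 Rat PK with IV and PO dosing, n=3. The usual doses were 0.5 mg/kg IV and 2.5 mg/kg PO in 20% HP-β-CD. One compound was instead given at 0.1 mg/kg IV and 0.5 mg/kg PO.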

[14] = Cmax in Sprague-Dawley rat at 0.5 mg/kg, iv or 2.5 mg/kg, po using 20% HP-beta-CD formulation by LC-MS/MS analysis; assay type: ADME, organism-based; set-up: dose 2.5 mg/kg; details: in vivo
In short: as §5

[15] = Volume of distribution at steady state in Sprague-Dawley rat at 0.5 mg/kg, iv or 2.5 mg/kg, po using 20% HP-beta-CD formulation by LC-MS/MS analysis; assay type: ADME, organism-based; details: in vivo, read-out: Vdss
In short: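 Rat PK at 0.5 mg/kg i.v. and 2.5 mg/kg p.o., vehicle 20% HP-β-CD. n=3, values given as mean ± SD.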

[16] = Oral bioavailability in Sprague-Dawley rat at 2.5 mg/kg using 20% HP-beta-CD formulation by LC-MS/MS analysis; assay type: ADME, organism-based; details: in vivo
In short: as §4

[17] = Negative allosteric modulation of human GluN1a/GluN2A receptor expressed in CHO cells assessed as inhibition of glutamate and glycine-induced calcium flux preincubated for 5 mins followed by glutamate and glycine addition and measured after 5 mins by calcium 5 dye based FLIPR assay; assay type: cell-based
In short: as §1

[18] = Negative allosteric modulation of human GluN1a/GluN2C receptor expressed in CHO cells assessed as inhibition of glutamate and glycine-induced calcium flux preincubated for 5 mins followed by glutamate and glycine addition and measured after 5 mins by calcium 5 dye based FLIPR assay; assay type: cell-based
In short: as §1

[19] = Negative allosteric modulation of human GluN1a/GluN2D receptor expressed in CHO cells assessed as inhibition of glutamate and glycine-induced calcium flux preincubated for 5 mins followed by glutamate and glycine addition and measured after 5 mins by calcium 5 dye based FLIPR assay; assay type: cell-based
In short: as §1

[20] = Ex vivo receptor occupancy at GluN2B in Sprague-Dawley rat assessed as 3-[3H] 1-(azetidin-1-yl)-2-[6-(4-fluoro-3-methyl-phenyl)pyrrolo[3,2-b]pyridin-1-yl]-ethanone labelling at 3 mg/kg, po measured after 6 hrs by autoradiography; assay type: functional
In short: (§6)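 Rats dosed orally at 3 mg/kg in 20% HP-β-CD; brains taken at 0.5, 2 and 6 h. Ex vivo autoradiography of brain slices with the ³H pyrrolo[3,2-b]pyridine GluN2B tracer. Labelling expressed relative to matching brain areas of vehicle-treated animals; n=2, ± SEM.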

[21] = AUC (infinity) in Sprague-Dawley rat at 0.5 mg/kg, iv or 2.5 mg/kg, po using 30% SBE-beta-CD formulation by LC-MS/MS analysis; assay type: ADME, organism-based; set-up: dose 2.5 mg/kg; details: in vivo
In short: (§7)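 Rat IV/PO PK at 0.5 mg/kg IV and 2.5 mg/kg PO, dosed in 30% SBE-β-CD, n=3.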

[22] = Tmax in Sprague-Dawley rat brain at 3 mg/kg, po by LC-MS/MS analysis; assay type: ADME, organism-based
In short: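 Rats dosed orally at 3 mg/kg in 20% HP-β-CD. Brain concentrations were measured over a 6 h time course (0.5, 2, 6 h) alongside ex vivo GluN2B occupancy, n=2.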

[23] = Cmax in Sprague-Dawley rat brain at 3 mg/kg, po after 2 hrs by LC-MS/MS analysis; assay type: ADME, organism-based; set-up: route oral, dose 3 mg/kg, time 2 hrs
In short: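 Oral dose of 3 mg/kg in 20% HP-β-CD to rats. Brain concentration was measured alongside ex vivo GluN2B occupancy over a 6 h time course (0.5, 2 and 6 h), n=2.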

[24] = Ex vivo receptor occupancy at GluN2B in Sprague-Dawley rat assessed as 3-[3H] 1-(azetidin-1-yl)-2-[6-(4-fluoro-3-methyl-phenyl)pyrrolo[3,2-b]pyridin-1-yl]-ethanone labelling at 3 mg/kg, po measured after 2 hrs by autoradiography; assay type: functional
In short: as §6

[25] = Clearance in Sprague-Dawley rat at 0.5 mg/kg, iv using 30% SBE-beta-CD formulation by LC-MS/MS analysis; assay type: ADME, organism-based; details: in vivo
In short: as §7

[26] = Cmax in Sprague-Dawley rat at 0.5 mg/kg, iv or 2.5 mg/kg, po using 30% SBE-beta-CD formulation by LC-MS/MS analysis; assay type: ADME, organism-based; set-up: dose 2.5 mg/kg; details: in vivo
In short: as §7

[27] = Ex vivo receptor occupancy at GluN2B in Sprague-Dawley rat assessed as 3-[3H] 1-(azetidin-1-yl)-2-[6-(4-fluoro-3-methyl-phenyl)pyrrolo[3,2-b]pyridin-1-yl]-ethanone labelling at 3 mg/kg, po measured after 0.5 hrs by autoradiography; assay type: functional
In short: as §6

[28] = Half life in Sprague-Dawley rat at 0.5 mg/kg, iv or 2.5 mg/kg, po using 30% SBE-beta-CD formulation by LC-MS/MS analysis; assay type: ADME, organism-based; details: in vivo
In short: as §4

[29] = Oral bioavailability in Sprague-Dawley rat at 2.5 mg/kg using 30% SBE-beta-CD formulation by LC-MS/MS analysis; assay type: ADME, organism-based; details: in vivo
In short: as §4

[30] = Tmax in Sprague-Dawley rat at 0.5 mg/kg, iv or 2.5 mg/kg, po using 30% SBE-beta-CD formulation by LC-MS/MS analysis; assay type: ADME, organism-based; details: in vivo
In short: (§8)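 Rat PK at 0.5 mg/kg i.v. and 2.5 mg/kg p.o., vehicle 30% SBE-β-CD. n=3, values given as mean ± SD.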

[31] = Volume of distribution at steady state in Sprague-Dawley rat at 0.5 mg/kg, iv or 2.5 mg/kg, po using 30% SBE-beta-CD formulation by LC-MS/MS analysis; assay type: ADME, organism-based; details: in vivo, read-out: Vdss
In short: as §8

Voltage-gated inwardly rectifying potassium channel KCNH2, sequence (Q12809 whole entry): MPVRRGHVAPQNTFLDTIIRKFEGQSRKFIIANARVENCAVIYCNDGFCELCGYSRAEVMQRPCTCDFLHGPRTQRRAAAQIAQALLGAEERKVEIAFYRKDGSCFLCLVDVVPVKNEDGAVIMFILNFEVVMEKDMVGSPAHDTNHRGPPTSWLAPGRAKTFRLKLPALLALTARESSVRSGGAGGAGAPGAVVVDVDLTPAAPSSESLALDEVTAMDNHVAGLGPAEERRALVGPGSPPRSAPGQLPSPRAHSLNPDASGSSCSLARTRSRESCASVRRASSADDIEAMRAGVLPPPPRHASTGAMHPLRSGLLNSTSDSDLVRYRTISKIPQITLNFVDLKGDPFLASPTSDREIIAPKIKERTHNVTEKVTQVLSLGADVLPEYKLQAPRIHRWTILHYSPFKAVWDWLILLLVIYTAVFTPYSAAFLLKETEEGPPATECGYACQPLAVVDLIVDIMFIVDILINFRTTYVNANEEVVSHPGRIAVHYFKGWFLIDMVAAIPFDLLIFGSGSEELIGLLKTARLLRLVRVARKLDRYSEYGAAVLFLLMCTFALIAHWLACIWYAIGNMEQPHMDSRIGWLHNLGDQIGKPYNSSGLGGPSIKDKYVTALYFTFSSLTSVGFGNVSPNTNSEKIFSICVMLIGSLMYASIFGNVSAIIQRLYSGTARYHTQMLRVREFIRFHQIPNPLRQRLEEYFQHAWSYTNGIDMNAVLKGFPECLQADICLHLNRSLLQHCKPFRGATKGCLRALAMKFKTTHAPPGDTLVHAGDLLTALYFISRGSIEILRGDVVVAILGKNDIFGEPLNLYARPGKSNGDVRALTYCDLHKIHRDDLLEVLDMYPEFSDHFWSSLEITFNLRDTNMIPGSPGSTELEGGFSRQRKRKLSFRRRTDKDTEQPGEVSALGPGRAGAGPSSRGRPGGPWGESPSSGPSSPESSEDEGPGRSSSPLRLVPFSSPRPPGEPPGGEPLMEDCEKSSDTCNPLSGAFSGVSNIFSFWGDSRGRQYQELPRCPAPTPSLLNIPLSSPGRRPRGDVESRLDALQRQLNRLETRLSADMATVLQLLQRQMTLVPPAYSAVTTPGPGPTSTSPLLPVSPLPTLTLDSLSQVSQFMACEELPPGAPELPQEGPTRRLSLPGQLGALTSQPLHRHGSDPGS

SMILES	IC50 [2] [µM]	hepatic extraction ratio at 1 µM [4]	hepatic extraction ratio at 1 µM [6]	efflux ratio at 1 h, 5 µM [7]	Ki [8] [µM]	solubility at 72 h [9] [µM]	solubility at 72 h [10] [µM]	IC50 [3] [µM]	also measured
Cn1c(=O)n(CC(=O)N2CCC2)c2cc(-c3ccc(C(F)F)s3)cnc21	0.006	0.46	0.58	5.8	0.019			> 10	Stabilty [1]: Unstable; Stabilty [5]: Unstable
Cn1c(=O)n(CC(=O)N2CCC2)c2cc(-c3cccc(C(F)(F)F)c3)cnc21	0.097	< 0.3	< 0.2	9	0.019	19 (≈ 7.42 µg/mL)	23 (≈ 8.98 µg/mL)	> 10	fraction unbound at 6 h, 1 µM [11]: 0.052
CN(C)C(=O)Cn1c(=O)n(C)c2ncc(-c3cccc(C(F)(F)F)c3)cc21	0.047	0.38	0.31	7	0.019	6 (≈ 2.27 µg/mL)	6 (≈ 2.27 µg/mL)	> 10	
Cc1csc(-c2cnc3c(c2)n(CC(=O)N(C)C)c(=O)n3C)c1	0.216	0.59	0.82	3.5	0.27	31 (≈ 10.2 µg/mL)	25 (≈ 8.26 µg/mL)	> 10	
Cn1c(=O)n(CC(=O)N2CCC2)c2cc(-c3cc(C(F)F)cs3)cnc21	0.079	< 0.3	0.52	9.1	0.059			> 10	Stabilty [1]: Unstable; Stabilty [5]: Unstable
O=C(Cn1c(=O)[nH]c2ncc(-c3cccc(C(F)(F)F)c3)cc21)NC1CC1						< 4	< 4	> 10	IC50 [17]: > 10 µM; IC50 [18]: > 10 µM; IC50 [19]: > 10 µM; fraction unbound at 6 h, 1 µM [11]: 0.004
Cn1c(=O)n(CC(=O)N2CC(F)C2)c2cc(-c3ccc(C(F)(F)F)s3)cnc21	0.071	< 0.3	0.17	3.7	0.021	< 4	< 4	> 10	Occ [20]: 24%; AUC(0-inf) [21]: 3610 ng·h/mL; Tmax [22]: 120 min; Cmax [23]: 728 ng/g; Occ [24]: 71%; clearance [25]: 20 mL/min/kg; Cmax [26]: 1000 ng/mL; Occ [27]: 74%; half-life [28]: 54 min; bioavailability [29]: 109%; Tmax [30]: 60 min; Vd [31]: 0.9 L/kg

The remaining compounds from weak to strong by IC50 [2], led by results:

IC50 [2] [µM]	hepatic extraction ratio at 1 µM [4]	hepatic extraction ratio at 1 µM [6]	efflux ratio at 1 h, 5 µM [7]	Ki [8] [µM]	solubility at 72 h [9] [µM]	solubility at 72 h [10] [µM]	SMILES	IC50 [3] [µM]	also measured
0.118	< 0.3	< 0.2	7	0.025	17 (≈ 6.94 µg/mL)	16 (≈ 6.53 µg/mL)	Cn1c(=O)n(CC(=O)N2CC(F)C2)c2cc(-c3cccc(C(F)(F)F)c3)cnc21	> 10	
0.081				0.063			Cn1c(=O)n(CC(=O)N2CCC2)c2cc(-c3ccc(C4CC4)s3)cnc21	> 10	
0.025	0.56	0.78	3.2	0.044	39 (≈ 13.4 µg/mL)	48 (≈ 16.4 µg/mL)	Cc1ccc(-c2cnc3c(c2)n(CC(=O)N2CCC2)c(=O)n3C)s1	> 10	half-life [12]: 12 min; clearance [13]: 114 mL/min/kg; Cmax [14]: 6 ng/mL; Vd [15]: 1.1 L/kg; bioavailability [16]: 1%
